In assay [1] the test system is T47D. The assay can be described thus: Inhibition of mitochondrial ETC complex 4 in human digitonin-permeabalized T47D cells assessed as inhibition of ascorbate/TMPD-initiated respiration at 0.01 uM after 2 hrs by Clarke-type electrode analysis in presence of antimycin A. Format: cell-based. In a few lines:
(§1)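 After 2 h pretreatment (rotenone 0.01 μM; test agents 10 μM), cells were detached and permeabilised with digitonin. Additions made in sequence: malate/pyruvate (complex I) or succinate (complex II), antimycin A to block complex III, then TMPD/ascorbate (complex IV) to restart respiration. Clark-electrode O2 consumption slopes were normalised to untreated control.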

In assay [2] the test system is T47D. The assay can be described thus: Inhibition of mitochondrial ETC complex 2 in human digitonin-permeabalized T47D cells assessed as inhibition of succinate-initiated respiration at 0.01 uM after 2 hrs by Clarke-type electrode analysis. Format: cell-based. A digest of the protocol: as §1
For assay [3], the system named is T47D. The assay can be described thus: Inhibition of mitochondrial ETC complex 1 in human digitonin-permeabalized T47D cells assessed as inhibition of malate/pyruvate-initiated respiration at 0.01 uM after 2 hrs by Clarke-type electrode analysis. In kind it is cell-based. In a few lines:
as §1

Assay [4] relates to T47D. The assay is described as follows: Inhibition of mitochondrial ETC complex 1 in human T47D cells assessed as inhibition of oxygen consumption at 0.01 uM after 2 hrs by Clarke-type electrode analysis. Format: cell-based. In a few lines:
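T47D cells treated 2 h in culture dishes with compound (10 μM; rotenone 0.01 μM), then detached and washed. O2 consumption measured with a Clark-type electrode. Value is % inhibition versus untreated control.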

The subject of assay [5] is T47D. The assay is described as follows: Inhibition of mitochondrial ETC complex 1 in human T47D cells assessed as inhibition of oxygen consumption at 0.01 uM after 10 mins by Clarke-type electrode analysis. In kind it is cell-based. A digest of the protocol:
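Intact T47D cells; O2 consumption read on a Clark-type electrode after acute (5–10 min) compound exposure. Value is % inhibition of O2 consumption rate versus untreated control. Rotenone reference tested at 1, 10 and 100 nM. Mean of two independent experiments.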

Assay [6] relates to T47D. The assay can be described thus: Antiproliferative activity against human T47D cells at 1 to 10 uM after 48 hrs by SRB assay. Format: functional, cell-based. In a few lines:
(§2)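 T47D or MDA-MB-231 breast tumor cells were exposed to 1, 3, 10 and 30 μM for 48 h or 144 h (6 d). For the 6 d exposure, medium was replaced after 3 days with fresh medium containing compound. Stocks were 4 mM in 2-propanol, with final solvent below 0.75%. Viability was measured by sulforhodamine B and expressed as % inhibition of the untreated control: [1−(OD treated/OD control)]×100.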
A general note: Sulforhodamine B stains cellular protein and so reports cell mass.

The next assay has as its system MDA-MB-231. The assay is described as follows: Antiproliferative activity against human MDA-MB-231 cells at 1 to 10 uM after 48 hrs by SRB assay. In kind it is functional, cell-based. A digest of the protocol:
as §2

For assay [7], the system named is T47D. The assay can be described thus: Inhibition of mitochondrial ETC complex 1 in human T47D cells assessed as inhibition of oxygen consumption at 10 uM after 2 hrs by Clarke-type electrode analysis. In kind it is cell-based. A digest of the protocol:
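T47D cells were pretreated with 10 μM compound, or 0.01 μM rotenone, for 2 h. Cells were then detached and washed, and the oxygen consumption rate was measured with a Clarke-type electrode. Results are % inhibition relative to untreated controls.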

For assay [8], the system named is T47D. The assay is described as follows: Inhibition of mitochondrial ETC complex 1 in human T47D cells assessed as inhibition of oxygen consumption at 10 uM after 10 mins by Clarke-type electrode analysis. Format: cell-based. A digest of the protocol: (§3)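 For acute exposure, intact T47D cells received compound at 3, 10 or 30 μM for 5–10 min. Oxygen consumption was then measured with a Clarke-type electrode, with rotenone at 1–100 nM as control. Results are % inhibition of the untreated rate, averaged over two independent experiments with deviation from the average.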

Assay [9] concerns T47D. The assay can be described thus: Inhibition of mitochondrial ETC complex 1 in human T47D cells assessed as inhibition of oxygen consumption at 30 uM after 5 to 10 mins by Clarke-type electrode analysis. Format: cell-based. A digest of the protocol: as §3
Assay [10] addresses T1, Mitochondrial complex I (NADH dehydrogenase) (Homo sapiens) (UniProt P03923+O95299+O00217+P03901+P56556+P03886+O95139+O00483+Q86Y39+P17568+P03891+O75306+P03915+P51970+O43674+P03905+P03897+O14561+O15239+O43181+O43676+O43677+O43678+O43920+O75251+O75380+O75438+O75489+O95167+O95168+O95169+O95178+O95182+O95298+O96000+P19404+P28331+P49821+P56181+Q16718+Q16795+Q8N183+Q9BU61+Q9NRX3+Q9NX14+Q9P032+Q9P0J0+Q9UI09+Q9Y375+Q9Y6M9). The assay can be described thus: Inhibition of mitochondrial ETC complex 1 in human T47D cells assessed as inhibition of 1% O2-induced HIF1 activation at 30 uM incubated for 30 mins prior to 1% O2-challenge measured after 16 hrs by luciferase reporter assay. In kind it is cell-based. In a few lines:
(§4)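 pHRE-luc reporter transfected T47D cells were exposed for 16 h to hypoxia (1% O2) or to chemical hypoxia (10 μM 1,10-phenanthroline) in the presence of compound. The highest concentration tested was 30 μM. Luciferase signal was expressed as % inhibition of the induced control. IC50 and 95% CI came from one representative concentration-response experiment run in triplicate. Cycloheximide at 10 μM served as control.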
A general note: In a reporter assay the amount or activity of a reporter protein is the signal.

The target in assay [11] is T1, Mitochondrial complex I (NADH dehydrogenase) (Homo sapiens). The assay can be described thus: Inhibition of mitochondrial ETC complex 1 in human T47D cells assessed as inhibition of 1,10-phenanthroline-induced HIF1 activation at 30 uM incubated for 30 mins prior to 1,10-phenanthroline-challenge measured after 16 hrs by luciferase reporter assay. In kind it is cell-based. A digest of the protocol: as §4

Assay [12] deals with Mitochondrial complex I (NADH dehydrogenase). The assay can be described thus: Inhibition of mitochondrial ETC complex 1 in human T47D cells assessed as inhibition of 1,10-phenanthroline-induced HIF1 activation incubated for 30 mins prior to 1,10-phenanthroline-challenge measured after 16 hrs by luciferase reporter assay. Format: cell-based. A digest of the protocol:
as §4

For assay [13] the target is unchanged. The assay is described as follows: Inhibition of mitochondrial ETC complex 1 in human T47D cells assessed as inhibition of 1% O2-induced HIF1 activation incubated for 30 mins prior to 1% O2-challenge measured after 16 hrs by luciferase reporter assay. In kind it is cell-based. A digest of the protocol: as §4

Activity calls are given as the source filed them. The calls are words filed in the database; no cut-off is given here.

In general, inhibition refers to the change of the read-out against control, counted positive when it falls. Consider `C=C(C)[C@H]1Cc2c(ccc3c2O[C@@H]2COc4cc(OC)c(OC)cc4[C@@H]2C3=O)O1`, for which the inhibition result in the assay with T47D [1] was “inactive”. The inhibition was determined as 18% in the assay on T47D [2], 75% in the assay on T47D [3], 68% in the assay on T47D [4] and 21% in the assay on T47D [5].

As usually defined, the IC50 is the midpoint of a concentration-inhibition curve. On to `CCCCCC/C=C\CCCCCCCCCC(=O)O[C@H](CC/C(C)=C/COc1ccc2ccc(=O)oc2c1)C(C)(C)O` [R-(+)-MARMIN-6'-CIS-VACCENOATE], for which the outcome in the assay on T47D [6] and in the assay on MDA-MB-231 was Active. For the same molecule, the inhibition with T47D [7] is -6%; with T47D [8] it was 5%; in the assay on T47D [9], 20%; in assay [10] it was 20%; in assay [11] it was 20%. For the same molecule, the IC50 in assay [12] and in [13] was above 30 µM throughout.

The values are drawn from ChEMBL document CHEMBL2346643, “Semisynthetic studies identify mitochondria poisons from botanical dietary supplements--geranyloxycoumarins from Aegle marmelos” (Bioorg Med Chem, 2013).
